Laboratory results: article PMC5444390 (Journal of medicinal chemistry, 2016)

Key:
[1] = tested on: Her3 and wild-type B-Raf in A549 cells; assay: Western blot for Her3 and wild-type B-Raf; format: cell-based; conditions: for Her3 and wild-type B-Raf levels, control compounds: A549, 12 and 24 h, five-times the reported IC50
Method in brief: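 Cells harvested in cold PBS, lysed in M-PER with protease/phosphatase inhibitors, 15 µg protein resolved on reducing 10% gels, transferred to PVDF, immunoblotted for Her3 and B-Raf, HRP-chemiluminescent detection.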

[2] = tested on: A549 lung cancer cell line; conditions: cited from earlier work
[3] = tested on: Hsp90 client proteins (EGFR, Her2, C-Raf) and Hsp90 in A549 cells; assay: Western blot for Hsp90 client proteins and Hsp90, A549 lysates; format: cell-based; conditions: for Hsp90 client levels: A549, 12 or 24 h
Method in brief: (§1)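 MCF7 (Advanced DMEM/F12, 2 mM L-glutamine) or A549 (F12K) cells, with 10% FBS and pen/strep at 37 °C, 5% CO2. […] M-PER lysates with protease/phosphatase inhibitors, 15 µg protein on reducing 10% gels, PVDF, HRP-chemiluminescence.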

[4] = tested on: Hsp90 client proteins (EGFR, Her2, C-Raf) and Hsp90 in MCF7 cells; assay: Western blot for Hsp90 client proteins and Hsp90, MCF7 lysates; format: cell-based; conditions: MCF7, 12 h
Method in brief: as §1

[5] = tested on: MAPK pathway (EGFR, C-Raf, MEK, ERK, p-MEK, p-ERK) in A549 cells; assay: Western blot for MAPK pathway proteins, p-MEK and p-ERK, A549 lysates; format: cell-based
[6] = tested on: p-Akt and total Akt in A549 cells; assay: Western blot for p-Akt and total Akt, A549 lysates; format: cell-based; conditions: A549, 2 to 12 h (Supplementary Figure 2)
[7] = tested on: Hsp90 luciferase refolding activity in PC3-MM2 cells; assay: Luciferase refolding assay; format: cell-based; conditions: 0–100 μM, 1 h
Method in brief: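 Heat-denatured luciferase: luciferase-expressing PC3-MM2 cells were heated 8–12 min at 50 °C in DMEM until luminescence was 1% of initial. They were added (60,000 cells/100 µL final) to test compound, 0–100 µM, 1% DMSO final, and incubated 1 h. Luciferin/CoA/ATP reagent (tricine pH 7.8) was added and luminescence read immediately (0.5 s). Refolding was normalized to 1% DMSO = 100%. Triplicate concentrations, dose-response curves.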

[8] = tested on: A549 lung cancer cell line; assay: Anti-proliferation; format: cell-based; conditions: 0.15 μM versus 1.7 μM
[9] = biological target: wild type B-Raf / c-Raf heterodimer in A549 cells (Homo sapiens, UniProt P15056); assay: Co-immunoprecipitation of B-Raf, A549 lysates; format: cell-based; conditions: A549, 24 h, five-times IC50
Sequence of wild type B-Raf / c-Raf heterodimer in A549 cells (P15056 whole entry, one chain of several): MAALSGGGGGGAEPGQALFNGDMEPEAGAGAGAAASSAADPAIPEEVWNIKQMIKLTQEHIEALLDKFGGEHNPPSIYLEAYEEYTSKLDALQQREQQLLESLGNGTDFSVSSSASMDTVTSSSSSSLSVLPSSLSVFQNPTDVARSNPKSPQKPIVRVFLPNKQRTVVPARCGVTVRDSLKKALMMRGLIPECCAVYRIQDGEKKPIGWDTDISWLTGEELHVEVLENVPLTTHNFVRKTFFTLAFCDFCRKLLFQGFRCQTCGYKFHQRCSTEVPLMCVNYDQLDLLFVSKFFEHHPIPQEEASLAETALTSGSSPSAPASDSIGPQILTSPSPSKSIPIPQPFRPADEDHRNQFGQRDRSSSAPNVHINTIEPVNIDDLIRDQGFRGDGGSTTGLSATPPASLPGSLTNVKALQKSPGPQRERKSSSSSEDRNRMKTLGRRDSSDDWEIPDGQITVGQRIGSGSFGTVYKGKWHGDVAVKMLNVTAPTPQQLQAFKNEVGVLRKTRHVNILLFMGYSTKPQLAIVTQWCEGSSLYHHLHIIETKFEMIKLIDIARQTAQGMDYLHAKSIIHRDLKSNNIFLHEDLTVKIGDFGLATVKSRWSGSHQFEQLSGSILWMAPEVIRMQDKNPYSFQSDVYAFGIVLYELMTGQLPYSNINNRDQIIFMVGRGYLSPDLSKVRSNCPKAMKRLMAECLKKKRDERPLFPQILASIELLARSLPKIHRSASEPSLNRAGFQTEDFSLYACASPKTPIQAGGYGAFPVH

[10] = tested on: Hsp90 client proteins and Hsp90; assay: Western blot for clients and Hsp90 with geldanamycin; format: cell-based; conditions: Supplementary Figure 1
[11] = A549, 750 nM, 2 to 12 h, vs vehicle

In the case of `N#Cc1c(Oc2ccc(F)c(NC(=O)Cc3cccc(C(F)(F)F)c3)c2)ccc2nc(NC(=O)C3CC3)sc12` [TAK-632], the “Her3 and wild-type B-Raf levels, control compounds” value [1] is given as “remained unaffected” and the IC50 ([2]; read-out: IC50 value against A549 (reported), A549 lung cancer cell line) is given as 1.7 µM.
For `Cc1c(OC2CCN(C)CC2)ccc2cc(NC(=O)Nc3cccc(-c4ccccc4)c3)c(=O)oc12` [Compound 3, 1-([1,1′-biphenyl]-3-yl)-3-(8-methyl-7-((1-methylpiperidin-4-yl)oxy)-2-oxo-2H-chromen-3-yl)urea], the “Hsp90-dependent client protein levels” value ([3]; A549, 24 h, five-times IC50) was “decreased levels” and the Hsp90 levels ([3]; A549, 24 h, five-times IC50) was “constant levels”.
In the case of `Cc1c(OC2CCN(C)CC2)ccc2cc(NC(=O)Nc3ccccc3)c(=O)oc12` [Compound 1, 1-(8-methyl-7-((1-methylpiperidin-4-yl)oxy)-2-oxo-2H-chromen-3-yl)-3-phenylurea], the “Hsp90 client levels (EGFR, Her2, C-Raf)” value ([3]; A549, 12 h, high concentration (five-times IC50), vs vehicle) is reported as “decreased levels”, the Hsp90 levels ([3]; A549, 12 h, low and high concentrations) is reported as “comparable to vehicle” and the “Hsp90 client levels (EGFR, Her2, C-Raf)” value ([4]; high concentration (five-times IC50), vs vehicle) is reported as “decreased levels”. The Hsp90 levels ([4]; low and high concentrations) was “comparable to vehicle”.
For `CCCS(=O)(=O)Nc1ccc(F)c(C(=O)c2c[nH]c3ncc(-c4ccc(Cl)cc4)cc23)c1F` [vemurafenib], the “Her3 and wild-type B-Raf levels, control compounds” value [1] is listed as “little effect” and the “Activity against the A549 cell line” value ([2]; A549 expresses only wild-type B-Raf) is listed as “relatively inactive”.
With `COc1ccc(NC(=O)Nc2cc3ccc(OC4CCN(C)CC4)c(C)c3oc2=O)cc1-c1ccccc1` [Compound 4, 1-(6-methoxy-[1,1′-biphenyl]-3-yl)-3-(8-methyl-7-((1-methylpiperidin-4-yl)oxy)-2-oxo-2H-chromen-3-yl)urea] the Hsp90 client levels ([3]; five-times IC50) was “did not result in decreased client levels”, the “p-MEK and pERK levels” value ([5]; A549, 12 h, five-times IC50, vs vehicle) was “decreased” and the “p-MEK and p-ERK levels” value ([5]; A549, 24 h, five-times IC50) was “reestablished”.
In the case of `COc1cccc(-c2cc(NC(=O)Nc3cc4ccc(OC5CCN(C)CC5)c(C)c4oc3=O)ccc2OC)c1` [Compound 2, 1-(3′,6-dimethoxy-[1,1′-biphenyl]-3-yl)-3-(8-methyl-7-((1-methylpiperidin-4-yl)oxy)-2-oxo-2H-chromen-3-yl)urea], the “p-Akt and total Akt levels” value [6] is reported as “unaffected”, the “Inhibition of firefly luciferase re-maturation” value [7] is reported as “does not inhibit” and the “Hsp90 client protein levels” value ([3]; A549, 12 h, low (half IC50) and high (five-times IC50) concentrations) is reported as “unchanged”. The “EGFR and C-Raf levels” value [5, 11] was “remained constant”, the “Total MEK and ERK levels” value [5, 11] was “remained constant” and the p-MEK levels ([5]; A549, 750 nM, 12 h) was “undetectable”. For the same molecule, the “p-MEK and p-ERK levels” value ([5]; A549, 12 h, high concentration (five-times IC50, 750 nM)) was “significantly lower levels”, the “p-MEK and p-ERK levels” value ([5]; A549, 12 h, low concentration (half IC50, 70nM)) was “little effect” and the “p-MEK and p-ERK levels” value ([5]; A549, 24 h, 750 nM) was “only slightly increased compared to 12 hours”. For the same molecule, the “Hsp90 client protein levels” value ([4]; low (half IC50) and high (five-times IC50) concentrations) was “unchanged”, the “IC50 of 2 relative to IC50 of TAK-632” value [8] was “one tenth” and the “Dimerization of wild type B-Raf and c-Raf (co-immunoprecipitation)” value [9] was “does not result in dimerization”. The “Her3 and wild-type B-Raf levels” value ([1]; A549, 24 h, five-times IC50) was “comparable to vehicle”.
With `CNC(=O)c1cc(Oc2ccc(NC(=O)Nc3ccc(Cl)c(C(F)(F)F)c3)cc2)ccn1` [sorafenib] the Her3 levels ([1]; A549, sorafenib at five-times the reported IC50 (14 μM), 12 and 24 h) was “time-dependent increase”.
For `COC1=C2C[C@@H](C)C[C@H](OC)[C@H](O)[C@@H](C)/C=C(\C)[C@H](OC(N)=O)[C@@H](OC)/C=C\C=C(/C)C(=O)NC(=CC1=O)C2=O` [geldanamycin (GDA), geldanamycin], the Hsp90 client levels [10] was “decreased client levels” and the “Cellular levels of Hsp90” value ([10]; at concentrations that decreased clients) was “increased cellular levels of Hsp90”.
With `COc1cccc(-c2cccc(NC(=O)Nc3cc4ccc(OC5CCN(C)CC5)c(C)c4oc3=O)c2)c1` [Compound 5, 1-(3′-methoxy-[1,1′-biphenyl]-3-yl)-3-(8-methyl-7-((1-methylpiperidin-4-yl)oxy)-2-oxo-2H-chromen-3-yl)urea] the Hsp90 client levels ([3]; five-times IC50) was “did not result in decreased client levels”, the p-MEK levels ([5]; A549, 12 and 24 h, five-times IC50) was “unchanged” and the p-ERK levels ([5]; A549, 12 h, five-times IC50) was “decreased”. The p-ERK levels ([5]; A549, 24 h, five-times IC50) was “comparable to vehicle” and the “p-MEK and p-ERK levels” value ([5]; A549, 24 h, five-times IC50) was “reestablished”.
